# Results: ChEMBL document CHEMBL3616442, “Unconventional Knoevenagel-type indoles: Synthesis and cell-based studies for the identification of pro-apoptotic agents” (Eur J Med Chem, 2015)
# Key:
# [1] = Growth inhibition of human RXF393 cells after 48 hrs by sulforhodamine B assay; format: functional; details: RXF 393, 48 h
# [2] = Growth inhibition of human EKVX cells after 48 hrs by sulforhodamine B assay; format: functional
# Procedure, shortened: (§1)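 NCI 60-cell-line screen. Compounds tested at five 10-fold dilutions from 10^-4 to 10^-8 M. Cells exposed for the last 48 h of a 72 h incubation, growth estimated by sulforhodamine B protein assay. GI50 is the concentration giving 50% growth inhibition. Values beyond the tested range are expressed as greater or lesser than the extreme concentration.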
# OVCAR-4 = experiment: Growth inhibition of human OVCAR4 cells after 48 hrs by sulforhodamine B assay; format: functional; details: OVCAR-4, 48 h; procedure, shortened: as §1
# MDA-MB-468 = experiment: Growth inhibition of human MDA-MB-468 cells after 48 hrs by sulforhodamine B assay; format: functional; details: MDA-MB-468, 48 h; procedure, shortened: as §1
# SK-MEL-2 = experiment: Growth inhibition of human SK-MEL-2 cells after 48 hrs by sulforhodamine B assay; format: functional; details: SK-MEL-2, 48 h
# NCI-H226 = experiment: Growth inhibition of human NCI-H226 cells after 48 hrs by sulforhodamine B assay; format: functional; details: NCI-H226, 48 h; procedure, shortened: as §1
# [3] = Growth inhibition of human LOXIMVI cells after 48 hrs by sulforhodamine B assay; format: functional; details: LOX IMVI; procedure, shortened: as §1
# UACC-257 = experiment: Growth inhibition of human UACC257 cells after 48 hrs by sulforhodamine B assay; format: functional; details: UACC-257, 48 h
# A549 = experiment: Growth inhibition of human A549 cells after 48 hrs by sulforhodamine B assay; format: functional; details: A549, 48 h; procedure, shortened: as §1
# U-251 = experiment: Growth inhibition of human U251 cells after 48 hrs by sulforhodamine B assay; format: functional; details: U-251, 48 h
# NCI-H460 = experiment: Growth inhibition of human NCI-H460 cells after 48 hrs by sulforhodamine B assay; format: functional; details: NCI-H460, 48 h; procedure, shortened: as §1
# SW-620 = experiment: Growth inhibition of human SW620 cells after 48 hrs by sulforhodamine B assay; format: functional; details: SW-620, 48 h
# HL-60(TB) = experiment: Growth inhibition of human HL-60(TB) cells after 48 hrs by sulforhodamine B assay; format: functional; details: HL-60, 48 h
# Procedure, shortened: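 NCI 60-cell-line screen, HL-60(TB) included. Compound given at five 10-fold dilutions from 10^-4 to 10^-8 M. Cells exposed for the last 48 h of a 72 h incubation. Growth or viability estimated by sulforhodamine B protein assay. GI50 is the concentration giving 50% growth inhibition. Values outside the tested range are reported as greater or less than the highest or lowest concentration.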
# K562 = experiment: Growth inhibition of human K562 cells after 48 hrs by sulforhodamine B assay; format: functional; details: K562, 48 h; procedure, shortened: as §1
# MT4 = experiment: Antiproliferative activity against human MT4 cells after 96 hrs by MTT assay; format: functional, cell-based; details: MT4, 96 h
# Procedure, shortened: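 Exponentially growing MT-4 cells (CD4+ human T-cells carrying integrated HTLV-1 genome), seeded at 1×10^5 cells/mL in RPMI-1640 with 10% FCS and antibiotics. Serial dilutions of compound (DMSO stock 100 mM, diluted in medium), 37 °C, 5% CO₂, 96 h. Viability read by MTT. 50% inhibition versus untreated controls by linear regression. Mean ± SD of three independent determinations.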
# A498 = experiment: Growth inhibition of human A498 cells after 48 hrs by sulforhodamine B assay; format: functional; details: A498, 48 h; procedure, shortened: as §1
# [4] = Growth inhibition of human HCC2998 cells after 48 hrs by sulforhodamine B assay; format: functional; details: HCC 2998, 48 h; procedure, shortened: as §1
# SNB-19 = experiment: Growth inhibition of human SNB19 cells after 48 hrs by sulforhodamine B assay; format: functional; details: SNB-19, 48 h
# DU-145 = experiment: Growth inhibition of human DU145 cells after 48 hrs by sulforhodamine B assay; format: functional; details: DU-145, 48 h; procedure, shortened: as §1
# NCI-H23 = experiment: Growth inhibition of human NCI-H23 cells after 48 hrs by sulforhodamine B assay; format: functional; details: NCI-H23, 48 h; procedure, shortened: as §1
# KM12 = experiment: Growth inhibition of human KM12 cells after 48 hrs by sulforhodamine B assay; format: functional; details: KM12, 48 h; procedure, shortened: as §1
# OVCAR-8 = experiment: Growth inhibition of human OVCAR8 cells after 48 hrs by sulforhodamine B assay; format: functional; details: OVCAR-8, 48 h
# [5] = Growth inhibition of human Hs 578T cells after 48 hrs by sulforhodamine B assay; format: functional; procedure, shortened: as §1
# [6] = Growth inhibition of human SF539 cells after 48 hrs by sulforhodamine B assay; format: functional; details: SF-539, 48 h
# UACC-62 = experiment: Growth inhibition of human UACC62 cells after 48 hrs by sulforhodamine B assay; format: functional; details: UACC-62, 48 h
# HT-29 = experiment: Growth inhibition of human HT-29 cells after 48 hrs by sulforhodamine B assay; format: functional; details: HT-29, 48 h; procedure, shortened: as §1
# NCI-H322M = experiment: Growth inhibition of human NCI-H322M cells after 48 hrs by sulforhodamine B assay; format: functional; procedure, shortened: as §1
# MCF7 = experiment: Growth inhibition of human MCF7 cells after 48 hrs by sulforhodamine B assay; format: functional; details: MCF7, 48 h; procedure, shortened: as §1
# HCT-116 = experiment: Growth inhibition of human HCT116 cells after 48 hrs by sulforhodamine B assay; format: functional; details: HCT-116, 48 h; procedure, shortened: as §1
# [7] = Growth inhibition of human NCI-ADR-RES cells after 48 hrs by sulforhodamine B assay; format: functional; procedure, shortened: as §1
# ACHN = experiment: Growth inhibition of human ACHN cells after 48 hrs by sulforhodamine B assay; format: functional; procedure, shortened: as §1
# [8] = Growth inhibition of human HOP92 cells after 48 hrs by sulforhodamine B assay; format: functional; details: HOP-92, 48 h; procedure, shortened: as §1
# SNB-75 = experiment: Growth inhibition of human SNB75 cells after 48 hrs by sulforhodamine B assay; format: functional; details: SNB-75, 48 h
# UO-31 = experiment: Growth inhibition of human UO31 cells after 48 hrs by sulforhodamine B assay; format: functional; details: UO-31, 48 h
# OVCAR-3 = experiment: Growth inhibition of human OVCAR3 cells after 48 hrs by sulforhodamine B assay; format: functional; details: OVCAR-3, 48 h; procedure, shortened: as §1
# HCT-15 = experiment: Growth inhibition of human HCT15 cells after 48 hrs by sulforhodamine B assay; format: functional; details: HCT-15, 48 h; procedure, shortened: as §1
# OVCAR-5 = experiment: Growth inhibition of human OVCAR5 cells after 48 hrs by sulforhodamine B assay; format: functional; details: OVCAR-5, 48 h
# [9] = Growth inhibition of human MOLT4 cells after 48 hrs by sulforhodamine B assay; format: functional; details: MOLT-4, 48 h; procedure, shortened: as §1
# SK-MEL-28 = experiment: Growth inhibition of human SK-MEL-28 cells after 48 hrs by sulforhodamine B assay; format: functional; details: SK-MEL-28, 48 h
# [10] = Growth inhibition of human BT549 cells after 48 hrs by sulforhodamine B assay; format: functional; details: BT-549, 48 h; procedure, shortened: as §1
# SK-MEL-5 = experiment: Growth inhibition of human SK-MEL-5 cells after 48 hrs by sulforhodamine B assay; format: functional; details: SK-MEL-5, 48 h
# Malme-3M = experiment: Growth inhibition of human MALME-3M cells after 48 hrs by sulforhodamine B assay; format: functional; procedure, shortened: as §1
# TK-10 = experiment: Growth inhibition of human TK10 cells after 48 hrs by sulforhodamine B assay; format: functional; details: TK-10, 48 h
smiles,measurement,setting,value
COc1ccc2[nH]c(-c3ccccc3)c(C=C(C#N)C#N)c2c1,GI50,[1],9.8 µM
same,GI50,[2],4.1 µM
same,GI50,OVCAR-4,5.4 µM
same,GI50,MDA-MB-468,2.1 µM
same,GI50,SK-MEL-2,5.9 µM
same,GI50,NCI-H226,3.5 µM
same,GI50,[3],4.9 µM
same,GI50,UACC-257,30 µM
same,GI50,A549,7 µM
same,GI50,U-251,3.5 µM
same,GI50,NCI-H460,3.6 µM
same,GI50,SW-620,3.6 µM
same,GI50,HL-60(TB),2.5 µM
same,GI50,K562,2.1 µM
same,EC50,MT4,1 µM
same,GI50,A498,2 µM
same,GI50,[4],6.1 µM
same,GI50,SNB-19,6 µM
same,GI50,DU-145,6.5 µM
same,GI50,NCI-H23,4.1 µM
same,GI50,KM12,3.5 µM
same,GI50,OVCAR-8,7.7 µM
same,GI50,[5],2.4 µM
same,GI50,[6],2.9 µM
same,GI50,UACC-62,2.5 µM
same,GI50,HT-29,3.1 µM
same,GI50,NCI-H322M,7.4 µM
same,GI50,MCF7,2.2 µM
same,GI50,HCT-116,4.4 µM
same,GI50,[7],2.8 µM
same,GI50,ACHN,7.4 µM
same,GI50,[8],2.4 µM
same,GI50,SNB-75,2.8 µM
same,GI50,UO-31,6.4 µM
same,GI50,OVCAR-3,3.1 µM
same,GI50,HCT-15,3.2 µM
same,GI50,OVCAR-5,44.2 µM
same,GI50,[9],3.7 µM
same,GI50,SK-MEL-28,4.4 µM
same,GI50,[10],2.2 µM
same,GI50,SK-MEL-5,2.9 µM
same,GI50,Malme-3M,4.4 µM
same,GI50,TK-10,5.1 µM
